# The list is not random: actives were taken first. Their share in the collection is about 4%.
# MT stabilize HCS: microtubule stabilizers in HeLa cells; HeLa tubulin immunostaining HCS, 24 h; share of cells brighter than vehicle mean+2SD; % tubulin-high responders, % at 10 µM; 0.83% of 200,000 active; AID 2205;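 active = plate Z-score above 3 for both tubulin-high and condensed-nucleus cell shares, with cell loss under 80%, at 10 µM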;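 note: anti alpha tubulin signal scored within the nucleus-defined area of each cell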
# b-catenin transl: beta-catenin nuclear translocation modulation. AID 1665. HeLa beta-catenin nuclear translocation, immunofluorescence imaging. 0.3% of 190,000 active. nuclear translocation activity, % at 5 µM;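 active = nuclear translocation activity above 50% at 5 µM, with a well cell count of 50 or more; inconclusive = wells under 50 cells across six images, flagged as toxic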;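 note: per-cell ratio of nuclear to cytoplasmic median beta-catenin stain intensity; plate controls were DMSO negative control for no effect and GSK-3 inhibitor IX positive control for full effect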
#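 System: HeLa cells, endogenous beta-catenin; compound dosing: 5 µM primary single dose, 0.1% DMSO, 0.02–20 µM confirmation series; incubation: 24 h compound exposure at 37°C, 5% CO2; signal: beta-catenin immunofluorescence imaging with DAPI; evaluation: % activation, nuclear-to-cytoplasmic median beta-catenin signal ratio per cell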
# Pf gamet viab: kills late stage P. falciparum gametocytes; 0.065% of 150,000 active; AID 743093; P. falciparum stage V gametocytes, ATP luminescence, 24 h; inhibition, % at 10.9 µM;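 active = inhibition above the mean plus 3 SD of compounds within the control limits, set per campaign, cut at about 38% in these data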;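 note: 0% = DMSO wells and 100% = medium only without gametocytes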
# Cl transport mod: KCC2 (human) Cl- transport modulation; KCC2 cells, thallium flux FluoZin-2 fluorescence; B-score of Tl+ flux slope (higher = more flux/activation; lower = inhibition) at 10 µM; AID 1456; 2.2% of 190,000 active;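 active = thallium flux slope and its plate-corrected score both differing from the plate sample mean at a set confidence after two filtering rounds, in either direction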;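 note: slope of fluorescence scaled to starting intensity during 10 to 20 s after thallium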
# Target sequence (Q9H2X9 whole entry, looked up): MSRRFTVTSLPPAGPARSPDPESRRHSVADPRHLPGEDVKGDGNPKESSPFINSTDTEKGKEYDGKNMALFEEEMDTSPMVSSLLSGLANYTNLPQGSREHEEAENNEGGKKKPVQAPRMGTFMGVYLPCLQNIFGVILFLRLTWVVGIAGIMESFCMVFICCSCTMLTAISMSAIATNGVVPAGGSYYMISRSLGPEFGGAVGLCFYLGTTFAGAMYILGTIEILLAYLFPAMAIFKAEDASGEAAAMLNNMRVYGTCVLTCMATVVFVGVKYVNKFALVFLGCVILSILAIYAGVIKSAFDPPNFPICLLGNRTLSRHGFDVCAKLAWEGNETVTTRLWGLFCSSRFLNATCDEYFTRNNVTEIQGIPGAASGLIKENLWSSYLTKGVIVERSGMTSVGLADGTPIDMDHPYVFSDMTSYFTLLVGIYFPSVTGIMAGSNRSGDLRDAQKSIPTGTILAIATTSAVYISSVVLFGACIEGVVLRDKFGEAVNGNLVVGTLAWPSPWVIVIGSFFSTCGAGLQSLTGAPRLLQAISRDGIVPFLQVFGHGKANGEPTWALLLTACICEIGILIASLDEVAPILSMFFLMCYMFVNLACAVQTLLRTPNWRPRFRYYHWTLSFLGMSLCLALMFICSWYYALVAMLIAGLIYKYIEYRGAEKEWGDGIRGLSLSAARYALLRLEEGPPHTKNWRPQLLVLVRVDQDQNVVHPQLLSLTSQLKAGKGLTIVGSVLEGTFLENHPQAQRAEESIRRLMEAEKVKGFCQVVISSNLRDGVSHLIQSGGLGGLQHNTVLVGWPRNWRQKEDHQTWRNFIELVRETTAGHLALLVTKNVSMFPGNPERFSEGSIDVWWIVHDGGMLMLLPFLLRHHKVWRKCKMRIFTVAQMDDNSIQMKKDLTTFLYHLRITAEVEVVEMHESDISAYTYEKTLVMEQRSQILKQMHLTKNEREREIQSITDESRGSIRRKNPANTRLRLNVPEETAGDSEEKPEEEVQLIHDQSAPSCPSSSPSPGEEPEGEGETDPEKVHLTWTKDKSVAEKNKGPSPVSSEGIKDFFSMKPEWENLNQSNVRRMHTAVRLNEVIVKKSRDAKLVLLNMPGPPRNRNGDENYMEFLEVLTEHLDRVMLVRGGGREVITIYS
# WT yeast gro inh: growth inhibition of WT yeast, mitochondrial fusion screen; inhibition, % at 10 µM; mitochondrial fusion phenotypic screen, WT strain; AID 1362; 2.1% of 190,000 active; in the data active = inhibition above about 58%; tested in S. cerevisiae
# KCC2 sec1: KCC2 (human) modulation, secondary assay; shares compounds with Cl transport mod; HEK293-KCC2, thallium flux, FluoZin2 fluorescence; hits give high values; normalised thallium flux (F/F0 slope) at 10 µM; 15% of 3,700 active;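 active = thallium flux slope above the same plate's solvent-only control mean plus 3 SD; inconclusive = the two replicate wells disagree; inactive = no significant difference from solvent-only control wells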
# KCC2 bumet counter: bumetanide-insensitive thallium flux in KCC2 cells with ouabain, counter-screen; normalized thallium flux at 10 µM; HEK293-KCC2 + bumetanide/ouabain, thallium flux FluoZin2; hits give high values; shares compounds with Cl transport mod; 49% of 3,700 active;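 active = thallium entry rate above the same plate's blocked-transporter control wells by more than 3 SD; inconclusive = the two repeat wells disagree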;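 note: raw slope of fluorescence over initial fluorescence between 10 and 20 s after thallium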
# KCC2 sec2: KCC2 (human) modulation, second secondary assay. normalized thallium flux at 10 µM. AID 1715. HEK293-KCC2, thallium flux FluoZin2 fluorescence; actives lie on both sides; F/F0 rise rate, 10–20 s post-thallium. 23% of 3,700 active. shares compounds with Cl transport mod;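 active = thallium flux slope more than 3 SD above or below the plate's solvent-only control mean, mostly below; inconclusive = the two repeat wells disagreed; inactive = no significant shift from solvent-only controls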;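 note: raw slope with 0.1% DMSO as baseline and bumetanide as block control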
# HEK293 Tl flux: acts in parental HEK cells, KCC2 counter-screen; shares compounds with Cl transport mod; HEK293 parental cells, thallium flux FluoZin2, ouabain; baseline-ratio fluorescence slope, 10–20 s after thallium; thallium flux rate (normalised fluorescence) at 10 µM; 46% of 3,700 active;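 active = thallium flux rate significantly above the same plate's solvent-only control wells, beyond their mean plus 3 SD; inconclusive = the two replicate wells gave conflicting results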
# KCC2 retest ouab: confirmation of human KCC2 modulators with ouabain. raw Tl+ flux slope (below DMSO = inhibition, above = activation) at 10 µM. AID 1717. shares compounds with Cl transport mod. 48% of 3,700 active. HEK293-KCC2, thallium flux FluoZin2 fluorescence; bidirectional: low = inhibitor, high = activator;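 active = thallium flux slope beyond 3 SD from same-plate DMSO control mean in most replicates, usually higher, sometimes lower; inconclusive = repeat tests gave conflicting results; inactive = no significant difference from controls in most replicates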;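 note: slope of initial-normalized fluorescence between seconds 10 and 20 after thallium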
# HEK293 Tl flux2: acts in parental HEK cells, second KCC2 counter-screen; AID 1718; HEK293 parental, thallium flux FluoZin-2 fluorescence slope; 33% of 3,700 active; thallium flux slope at 10 µM; shares compounds with Cl transport mod;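 active = thallium flux slope above the same plate's solvent-control mean plus 3 SD in both duplicate wells; inconclusive = duplicate wells that disagreed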;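 note: run without ouabain in cells lacking the KCC2 cotransporter; slope of fluorescence scaled to its starting value between 10 and 20 s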
# * marks the source's active call; other numbers are inactive results; ? = inconclusive; / = no result given.
SMILES,MT stabilize HCS,b-catenin transl,Pf gamet viab,Cl transport mod,WT yeast gro inh,KCC2 sec1,KCC2 bumet counter,KCC2 sec2,HEK293 Tl flux,KCC2 retest ouab,HEK293 Tl flux2
Oc1c(Br)cc(C=Nc2ccc3nc(-c4ccccc4)[nH]c3c2)c(O)c1Br,4,0,-6,-3.5*,13,0.0071,0.0046,0.028,0.0062,0.013*,0.0087
Cc1[nH]n(C(N)=S)c(=O)c1N=Nc1cc(-c2ccc(Br)cc2)[nH]n1,6,-1,5,-6.9*,25,0.008,0.0049,0.032,0.0056*,0.011*,0.011
Cc1onc(-c2ccccc2)c1C(=O)NC(=S)Nc1sc2c(c1C#N)CCC(C)C2 (stereo not given),6,0,-2,21*,-2,?,0.058*,?,0.024*,0.037*,0.025*
O=C(CSc1nnc(Cc2ccccc2)o1)c1cc(F)ccc1F,3,-2,-15,-7.1*,5,0.0039*,0.0046,0.02*,?,0.012*,0.0099
Cc1nc2ncccn2c1-c1csc(Nc2ccc(N(C)C)cc2)n1,13,36,/,-1.4,5,/,/,/,/,/,/
COc1ccc(CN2CCN(Cc3ccon3)CC2CCO)c(C)c1C (stereo not given),/,-1,-3,-0.47,/,/,/,/,/,/,/
Fc1ccccc1COc1ccc2ccccc2c1CNc1nn[nH]n1,18*,-4,-7,-5.9*,-8,0.0059,0.0043,0.02*,?,0.0087*,?
CCc1ccc(/C=N\NC(=O)c2ccc(Br)o2)s1,12,/,-19,6*,-10,0.0094,0.022*,0.031,0.021*,0.023,0.012*
Cc1ccccc1C(=O)NC(CC(C)C)C(=O)OCC(=O)c1c(N)n(C)c(=O)n(C)c1=O (stereo not given),2,1,-5,0.066,10,/,/,/,/,/,/
CN(C)CCCNc1ncc(C(F)(F)F)cc1Cl,14*,-4,7,0.57,-11,/,/,/,/,/,/
CCN(CC)CCSc1nc2ccccc2c(=S)n1-c1ccccc1,2,0,-14,2.8*,20,0.01,0.0056,0.034,0.0086,0.02,0.011
CCOC(=O)CC1C(=O)NCCN1c1nc2c(C)cccn2c(=O)c1/C=C1\SC(=S)N(CC(C)C)C1=O (stereo not given),/,-1,/,-9*,/,0.00069*,-0.0059*,0.014*,-0.0023*,-0.0016*,0.0041*
COc1ccc(NC(=O)Cn2c(-c3ccccc3)cn(-c3ccc(C)cc3)c2=O)cc1,1,/,/,0.19,6,/,/,/,/,/,/
C=CCn1c(C)cc(C(=O)CSc2nnc(NCc3ccccc3)s2)c1C,40*,-4,1,-2.7*,13,0.0067,0.0047,0.035,?,?,0.011
CCOc1cccc(C(=O)NC(=S)Nc2ccc3c(c2)OCCO3)c1,2,-1,/,7.4*,30,0.018,0.012*,0.032,0.012*,0.019,0.014*
Cc1ccc(S(=O)(=O)Nc2ccc(-c3csc(-c4ccccc4)n3)cc2)cc1,4,0,-10,0.22,33,/,/,/,/,/,/
COc1ccc(-c2csc(NC(=O)c3ccccc3NS(=O)(=O)c3ccc(F)c(F)c3)n2)cc1,8,-4,13,-4.6*,87*,0.0052*,0.011*,0.033,?,0.011*,0.011
O=C(O)CNC(=S)N(Cc1ccccc1)Cc1ccccc1F,3,0,/,-2.6,-5,/,/,/,/,/,/
Cc1sc2ncnc(SCC(=O)c3ccc(O)cc3O)c2c1C,/,-1,4,102*,/,0.01*,0.087*,0.076*,0.076*,0.078*,0.055*
O=C(C1CCC(CNc2nc(=S)[nH]c3ccccc23)CC1)N1CCN(c2ccc(F)cc2)CC1 (stereo not given),2,0,11,-7.5*,0,0.0051,0.0046,0.022*,0.006*,0.01*,0.0087
CCN1C(=O)[C@H]2[C@H]3[C@H](O)[C@H](O)C/C(=N\OC[C@@H](C)[C@H](OCc4ccccc4)C(C)C)[C@@H]3CC[C@H]2C1=O,4,/,/,-0.076,29,/,/,/,/,/,/
COc1ccc(Br)c(C(=O)N2CCN(S(=O)(=O)c3cccs3)CC2)c1,/,0,-19,-0.56,/,/,/,/,/,/,/
Cn1c(C(=O)c2ccncc2)cc2ccccc21,/,0,/,-0.7,/,/,/,/,/,/,/
O=C(NCc1nnc(SCC(=O)N2CCCc3ccccc32)o1)c1c(F)cccc1Cl,2,0,0,0.088,-12,/,/,/,/,/,/
CCNc1nc(NCC)nc(Oc2ccc(N)cc2)n1,1,-2,7,/,-5,0.0067,0.0046,0.031,0.0074,0.018,0.0096
SMILES,MT stabilize HCS,b-catenin transl,Pf gamet viab,Cl transport mod,WT yeast gro inh,KCC2 sec1,KCC2 bumet counter,KCC2 sec2,HEK293 Tl flux,KCC2 retest ouab,HEK293 Tl flux2
Cc1onc(-c2ccccc2Cl)c1C(=O)NC(=S)Nc1ccc(C(C)C)cc1,/,-1,-10,9.9*,/,0.0076,0.013*,0.029,0.014*,?,0.013*
C=CCn1c(C)cc(C(=O)CSc2nnc(NC(C)C)s2)c1C,2,-3,/,-0.14,-43,/,/,/,/,/,/
CC1CN(C(=O)Nc2cccc(Cl)c2)C2(CCCCCC2)O1 (stereo not given),9,0,14,-0.68,19,/,/,/,/,/,/
COc1ccc(N2CCN(CC(=O)Nc3cccc(S(=O)(=O)N4CCOCC4)c3)CC2)cc1,6,0,6,-0.056,-8,/,/,/,/,/,/
Cn1c(Sc2ccc(C(F)(F)F)cc2[N+](=O)[O-])nnc1-c1ccccc1,3,2,2,-5.3*,4,0.0076,0.0063,0.034,0.0045,0.019,0.011
O=C(NC1C2CC3CC(C2)CC1C3)C1CC1 (stereo not given),4,0,/,0.82,-12,/,/,/,/,/,/
CCC(c1nnc(SCc2nc3ccccc3s2)n1Cc1ccccc1)N(C)C (stereo not given),5,-1,17,/,-13,0.015,0.0046,?,0.0066,0.014,0.0099
CCCCNC(=S)NNC(=O)c1c(C)nc2ccccn12,1,4,/,0.34,-9,/,/,/,/,/,/
Cc1ccc(/C=C/C(=O)c2ccccc(=O)c2O)c(C)c1,4,-2,-18,68*,0,0.013*,0.088*,0.04*,0.056*,0.073*,0.02*
Clc1ccccc1N=C1NN=C(c2cccs2)CS1,2,-1,28,-0.096,17,/,/,/,/,/,/
COc1cccc2sc(Nc3nnc(-c4ccc(F)cc4)o3)nc12,9,0,/,/,2,/,/,/,/,/,/
Cc1ccc(C)c(N(C)C(=O)COc2cc(=O)n(C)c3ccccc23)c1,3,/,/,-4.1*,-2,0.0082,0.0055,0.029,0.0063,0.021,0.0092
COc1ccc(/C=C/C(=O)NC(=S)NN2CCCCC2c2cccnc2)cc1OC (stereo not given),5,-3,-19,1.7,0,/,/,/,/,/,/

# High-throughput results as filed in PubChem.
